SENP8 block-1: SENP8 protease inhibition. inhibition, % at 10 µM. purified SENP8, Z-RLRGG-aminoluciferin cleavage, luminescence. hit rate 1.2% among 330,000. AID 2540; in the data active = inhibition above about 50%
SENP7 inh: SENP7 protease inhibition. recombinant SENP7, Z-RLRGG-aminoluciferin luminescence, 40 min. AID 434973. inhibition, % at 5 µM. hit rate 1.5% among 330,000;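 active = inhibition above about 50% at the single test dose, limit read from the data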;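 note: plate controls were DMSO with enzyme for no effect and no enzyme buffer wells for full effect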
SENP6 block: inhibitors of human SENP6 protease; Recombinant SENP6 catalytic domain, aminoluciferin luminescence; inhibition, % at 10 µM; Q9GZR1; AID 2599; hit rate 1.8% among 330,000;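 active = inhibition above about 50% at the single tested dose, limit read from the data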;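 note: plate controls were DMSO wells with enzyme for no effect and DMSO wells lacking enzyme for full effect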
Target sequence (Q9GZR1 628-1112 limits assumed): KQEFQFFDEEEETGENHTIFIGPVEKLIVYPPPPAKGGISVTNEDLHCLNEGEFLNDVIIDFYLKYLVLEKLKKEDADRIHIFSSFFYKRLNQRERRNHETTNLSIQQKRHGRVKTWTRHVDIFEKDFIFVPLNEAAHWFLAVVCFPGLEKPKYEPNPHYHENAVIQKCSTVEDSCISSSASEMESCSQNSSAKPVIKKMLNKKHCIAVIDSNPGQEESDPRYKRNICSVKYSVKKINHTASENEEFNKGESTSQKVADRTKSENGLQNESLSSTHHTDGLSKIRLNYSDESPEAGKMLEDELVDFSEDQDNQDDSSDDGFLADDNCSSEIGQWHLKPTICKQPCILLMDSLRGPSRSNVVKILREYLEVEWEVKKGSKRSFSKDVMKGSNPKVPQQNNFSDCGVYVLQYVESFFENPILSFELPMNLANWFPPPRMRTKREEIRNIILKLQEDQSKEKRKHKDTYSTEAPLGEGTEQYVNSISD
SENP8 block-2: SENP8 (human) protease inhibition; Q96LD8; recombinant SENP8, Nedd8 substrate fluorescence; inhibition, % at 20 µM; hit rate 0.64% among 360,000; AID 602440; in the data active = inhibition mostly above about 40%, no sharp cut-off; inactive = mostly below about 27%
SENP1 inh: inhibitors of human SENP1 SUMO protease catalytic domain; inhibition, % at 10 µM; recombinant SENP1 catalytic domain, CyPet-SUMO1-YPet FRET cleavage; hit rate 0.21% among 360,000;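 active = inhibition at least 30% at 10 µM, raw YFP signal under a set limit, fluorescence ratio 0.5 to 1.5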;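 note: 0% = enzyme with DMSO and 100% = no enzyme wells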
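Assay system: hSENP1 catalytic domain, recombinant. Amount: SENP1 enzyme, 20 pM final. Schedule: 50 min reaction, RT, dark. Technique: FRET, CFP and YFP emission. Control set: no-enzyme wells low, DMSO-plus-enzyme wells high control.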
SENP8 confirm: confirmation of human SENP8 protease inhibitors. Recombinant SENP8, Z-RLRGG-aminoluciferin luminescence, 60 min. hit rate 40% among 6,200. inhibition, % at 12.5 µM. shares compounds with SENP7 inh;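 active = mean inhibition across replicates above about 50%, limit read from the data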
SENP6 confirm: human SENP6 inhibition, confirmed | hit rate 58% among 6,200 | inhibition, % at 12.5 µM | AID 488915 | shares compounds with SENP7 inh | recombinant SENP6, Z-RLRGG-aminoluciferin luminescence
SENP7 confirm: human SENP7 inhibition, confirmed; shares compounds with SENP7 inh; recombinant SENP7, Z-RLRGG-aminoluciferin luminescence, 40 min; inhibition, % at 12.5 µM; hit rate 69% among 6,200; AID 488917
Casp3 select: caspase-3 inhibition (SENP selectivity assay) | shares compounds with SENP7 inh | purified caspase-3, Z-DEVD-aminoluciferin luminescence, 60 min | inhibition, % at 12.5 µM | hit rate 60% among 6,200 | AID 488918;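 active = mean inhibition above about 50%, limit read from the data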;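 note: plate controls were enzyme with DMSO for no effect and wells without caspase-3 for full effect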
SENP luc ctr: interferes with luciferase luminescence in SENP counter-screen; shares compounds with SENP7 inh; Pre-incubated SENP8/Z-RLRGG-aminoluciferin, luciferase luminescence interference; inhibition, % at 12.5 µM; hit rate 39% among 6,200; AID 488919;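 active = mean inhibition above about 50% when retested at one dose, limit read from the data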;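 note: plate controls were DMSO wells with completed reaction for no effect and substrate without enzyme for full effect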
An asterisk follows results filed as active; i = inactive; nt = no result shown. The list is not random: actives were taken first. Their share in the collection is about 2.5%.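 Rule for the calls, unless noted: active = mean inhibition above about 50% in the one-dose retest (limit read from the data); inactive = the rest.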

SMILES	SENP8 block-1	SENP7 inh	SENP6 block	SENP8 block-2	SENP1 inh	SENP8 confirm	SENP6 confirm	SENP7 confirm	Casp3 select	SENP luc ctr
Cc1cccc(/C=C/c2onc(C)c2[N+](=O)[O-])n1	2	-3	1	nt	nt	nt	nt	nt	nt	nt
CCN(CC(=O)NCc1cccs1)C(=O)/C=C/c1cc(OC)c(OC)c(OC)c1	12	3	5	-248	2	nt	nt	nt	nt	nt
CN(C)c1ccc(/C=C(\C#N)c2ccccn2)cc1	96*	99*	96*	4	-26	98*	99*	102*	97*	72*
Cc1ccccc1C(=O)O/N=C(\N)Cc1cccs1	35	61*	51*	6	1	52*	49	81*	76*	55*
Cc1cc(C)cc(NC(=O)COC(=O)CC2CCCC2)c1	-4	5	-12	6	1	nt	nt	nt	nt	nt
O=C(COC(=O)c1ccco1)NCc1ccc(F)cc1	-3	-5	-2	8	2	nt	nt	nt	nt	nt
COc1cccc(NC(=O)c2ccccc2)c1	36	51*	47	13	2	48	44	77*	73*	51*
CCCc1cc(=O)n2[nH]c(SCc3ccc(Cl)cc3)nc2n1	3	8	26	12	0	nt	nt	nt	nt	nt
COc1ccc(/C=N\Nc2ccccn2)c(OC)c1	54*	43	55*	-25	2	7	62*	87*	62*	2
O=C(O)CCC(=O)c1ccc2c(c1)OCCCO2	-12	-1	1	12	3	nt	nt	nt	nt	nt
COc1cc(OC)c(OC)cc1CCC(C)NC(=O)Cc1ccccc1 (stereo not given)	6	3	2	10	0	nt	nt	nt	nt	nt
Fc1ccc(-c2nnc(-c3ccc(Cl)cc3)o2)cc1	-7	56*	24	-2	5	20	21	39	41	10
O=c1oc2ccccc2cc1-c1nc2ccccc2o1	72*	85*	90*	-293	-64	54*	86*	98*	94*	28
COc1cc(C)c(CN2CCC(n3nccc3NC(=O)C3CC3)CC2)cc1C	1	-2	-6	0	0	nt	nt	nt	nt	nt
FC(F)(F)c1cc(Cl)c2nc(-c3ccccc3)cn2c1	76*	87*	83*	-223	-1	46	81*	94*	69*	47
O=C(NC(=O)c1ccccc1O)c1ccc(C(F)(F)F)cc1	71*	78*	76*	30	1	76*	75*	84*	84*	8
COc1ccc(C(=O)N=c2sc3ccccc3n2C)cc1	69*	77*	1	-433	3	15	23	24	17	9
COc1ccc(O)c(/C=N/N2CCCCC2)c1	77*	83*	80*	26	1	78*	80*	96*	88*	69*
Cn1c(/N=C/c2c[nH]c3ccccc23)nc2ccccc21	94*	93*	95*	17	-6	96*	97*	103*	94*	20
Cc1nc2oc3ccc(Cl)cc3c(=O)c2cc1C(=O)O	70*	79*	79*	-114	-7	82*	81*	96*	94*	76*
N#CC(=C1C=CC(=NO)C(Cl)=C1)c1ccccc1	nt	nt	nt	5	-2	nt	nt	nt	nt	nt
Cn1cnc2ncnn2c1=S	nt	nt	nt	-5	3	nt	nt	nt	nt	nt
CN(C)c1ccc(/C=N/NC(=O)C(=O)N2CCCCCC2)cc1	86*	8	-12	-67	-1	4	9	14	3	5
